# Sampled rows, rich in hits. Any-hit rate of the full collection: about 4%.
# KCNK3 block = human KCNK3 channel inhibitors, primary screen, CHO cells, FluxOR thallium flux, B-score; Potassium channel subfamily K member 3 (Homo sapiens), O14649; FluxOR fluorescence; active compounds read low; B-score at 10 µM; 340,000 tested, 0.84% active; AID 602410, 2012;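 active = B-score under library mean minus 4 SD, starting fluorescence ratio at most library mean plus 5 SD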;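 also: more negative B-score means stronger inhibition of thallium flux through KCNK3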
# KCNQ1 act = potentiators or activators of KCNQ1 channel, primary screen, cell-based, thallium flux, high-throughput | Potassium voltage-gated channel subfamily KQT member 1 (Homo sapiens), P51787 | CHO-K1 KCNQ1, thallium flux FluxOR fluorescence; active compounds read high | B-score at 10 µM | 310,000 tested, 0.35% active | AID 2648, 2010;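 active = fluorescence ratio B-score, a plate-corrected score, at least three library SD, with initial intensity B-score within 5 SD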
#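 Material: CHO-K1 cells stably expressing KCNQ1. Medium: assay buffer for compound exposure, DMSO matched across wells. Reagent: K+/Tl+ depolarizing stimulus. Compound dosing: single-concentration screen. Times: 37 °C overnight plating, 90-min dark dye load, 20-min compound pretreatment. Technique: FluxOR Tl+ flux fluorescence.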
# hERG rescue = hERG rescue from dofetilide block, primary screen, cell-based, CHO-hERG, FluxOR thallium flux, dofetilide IC70. Voltage-gated inwardly rectifying potassium channel KCNH2 (Homo sapiens), Q12809. dofetilide IC70 present. activation (rescue from dofetilide block), less the hit threshold, % at 10 µM. 310,000 tested, 0.51% active;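 active = activation above the mean of controls blocked by dofetilide plus 5 SD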;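 also: thallium influx through hERG after potassium depolarization seen as dye fluorescence rise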
# KCNQ1 block = inhibitors of human KCNQ1 channel, primary screen, cell-based, thallium flux, high-throughput; Potassium voltage-gated channel subfamily KQT member 1 (Homo sapiens), P51787; 310,000 tested, 1.3% active; AID 2642, 2010; B-score at 10 µM; CHO-K1 KCNQ1, FluxOR thallium flux fluorescence; active compounds read high;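 active = compounds whose thallium flux B-score, printed positive for inhibition, exceeds three library SD while starting fluorescence stays within three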;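 also: channel opened by potassium depolarization with thallium stimulus after 20 min compound exposure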
# KCNK9 block = KCNK9 potassium channel inhibitors, primary screen, HEK293 cells, thallium flux; Potassium channel subfamily K member 9 (Homo sapiens), Q9NPC2; FluxOR thallium flux fluorescence; active compounds read low; B-score at 10 µM; 310,000 tested, 1.2% active;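 active = ratio B-score over 3 SD below the library mean, with starting fluorescence within 5 SD of its mean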;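 also: negative B-score means less thallium flux so channel inhibition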
# PHOSPHO1 block = PubChem AID 1565. inhibition, % at 13.3 µM. Phosphoethanolamine/phosphocholine phosphatase (Homo sapiens), Q8TCT1. recombinant PHOSPHO1, absorbance phosphatase assay. 290,000 tested, 1.1% active; in the data active = inhibition above about 60%
# Target sequence (Q8TCT1 whole entry, looked up): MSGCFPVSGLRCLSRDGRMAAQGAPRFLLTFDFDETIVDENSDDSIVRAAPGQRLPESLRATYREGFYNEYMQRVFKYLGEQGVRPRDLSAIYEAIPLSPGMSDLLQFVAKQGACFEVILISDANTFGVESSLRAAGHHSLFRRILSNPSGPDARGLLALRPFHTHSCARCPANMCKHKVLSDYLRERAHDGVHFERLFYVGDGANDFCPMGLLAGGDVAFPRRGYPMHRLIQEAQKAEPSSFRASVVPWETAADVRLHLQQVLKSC
# A number is an active result; – = inactive; · = not tested or not shown.
SMILES,KCNK3 block,KCNQ1 act,hERG rescue,KCNQ1 block,KCNK9 block,PHOSPHO1 block
C/C(N)=C(/C#N)C(=O)CSc1nnc(Nc2c(C)cccc2C)s1,–,–,–,–,–,67
CC1CCN(C(c2ccc(N(C)C)cc2)c2nnnn2Cc2ccccc2)CC1 (centres undefined),–,–,–,–,–,68.8
CC(C)N1CCc2c(sc(NC(=O)c3ccc(S(=O)(=O)N4CCc5ccccc54)cc3)c2C(N)=O)C1,–,–,–,17,–,–
CCCCCCCNC(=O)c1ccc(N2CCC3(CC2)OCCO3)c([N+](=O)[O-])c1,–,–,–,–,-6.83,–
CCOc1cc(N2CCOCC2)c(OCC)cc1NC(=O)COC(=O)c1cccc2ccccc12,–,–,–,–,–,–
Cc1cccc(C2NC(=O)c3ccccc3O2)c1 (centres undefined),–,–,–,–,–,–
O=C1CC(c2ccc3c(c2)OCO3)Sc2nc3ccccc3n21 (centres undefined),–,–,–,–,–,96.8
CCOc1cc(/C=N/NC(=O)c2ccc(O)cc2)ccc1Oc1nc(Cl)ncc1F,–,–,–,–,-7.8,–
Cc1n[nH]c(=S)n1-c1ccccc1,–,–,–,–,–,90
Cc1cc(C(=O)OCC(=O)N2CCOCC2)c(C)n1-c1ccccc1,–,·,·,·,·,·
O=S(=O)(Nc1ccccc1N1CCCCC1)c1ccc(Cl)s1,–,–,–,–,-7.4,–
Cc1c(NC(=O)C(C)OC(=O)C(NC(=O)c2ccco2)C(C)C)c(=O)n(-c2ccccc2)n1C (centres undefined),–,–,–,–,–,–
Cc1cc(C)c2c(c1)-c1c(ssc1=S)C(C)(C)N2C(=O)CSc1nncn1C,–,–,–,–,–,62
O=C(c1ccccc1Cl)N1N=C(c2cccs2)CC1c1cccc(O)c1 (centres undefined),–,–,–,–,–,–
S=C1NCCOCCOCCNC(=S)N2CCOCCOCCN1CCOCCOCC2,–,–,–,–,–,–
COc1ccc(-n2cnnc2SCC(=O)c2cc(C)n(Cc3cccs3)c2C)cc1,–,–,–,–,–,–
O=C(/C=C/c1ccccc1Cl)c1ccc(O)cc1,–,–,–,–,–,–
Oc1c(N=NC(=S)Nc2ccccc2F)c2ccccc2n1Cc1ccccc1F,–,23,28.9,–,–,–
C=CCn1c(CNC(=O)c2cccs2)nnc1SCC(=O)Nc1ccc(C(=O)O)cc1,–,–,–,–,–,90
Nn1c(Cc2cccc3ccccc23)nnc1SCCOc1ccc(F)cc1,–,–,–,–,-7.86,–
COC(=O)c1ccccc1NC(=O)Cn1cnc2c(cnn2-c2ccccc2)c1=O,–,–,4.8,–,–,–
O=C(O)c1c[nH]c(=S)n1-c1ccc(F)cc1,–,–,–,–,–,103.6
CN(Cc1ccccc1N1CCCC1)C(=O)c1cc2ccccc2o1,-11,·,·,·,·,·
COC(=O)C1=C(C(=O)OC)[C@@H]2N(Cc3ccccc3)c3ccccc3[C@@]23C[C@@H](C(=O)OC)N(C(=O)c2cc(C)oc2C)C3=N1,–,–,–,–,–,·
COc1ccccc1NS(=O)(=O)c1ccc(-c2cnc(C3CC3)o2)cc1,–,–,–,–,–,–
SMILES,KCNK3 block,KCNQ1 act,hERG rescue,KCNQ1 block,KCNK9 block,PHOSPHO1 block
CC[n+]1c(/C=C2\C=C(C)CC(C)C2)sc2ccccc21 (centres undefined),–,–,–,6,–,102.3
CC[n+]1ccc(C[n+]2ccccc2)c2ccccc21,–,·,·,·,·,88
S=c1[nH]nc(CSc2nc3ccccc3s2)n1C1CCCCC1,–,22,–,–,-7.5,96.2
c1ccc(OCCN2CCN(C(c3ccccc3)c3ccccc3)CC2)cc1,–,–,–,6,–,–
CC(=O)Nc1ccc(S(=O)(=O)NC2(C(F)(F)F)C(=O)Nc3c2c(=O)n(C)c(=O)n3C)cc1 (centres undefined),–,–,–,–,–,–
COc1ccc(Br)cc1/C=C/C(=O)Nc1ccc2ccccc2c1,–,–,–,–,–,–
Cc1ccc(C2=NN=C(NC(=O)CSc3nnc4c5ccccc5n(C)c4n3)SC2)cc1,–,–,–,–,–,–
Cc1onc(-c2ccccc2Cl)c1C(=O)NC(=S)Nc1ccccc1F,–,–,–,–,–,–
COc1cccc(C(=O)Nc2ccccc2N2CCCC2)c1,–,–,–,–,–,–
O=C(Nc1cccc2ccccc12)N1N=CCC1c1ccccc1 (centres undefined),–,–,–,–,–,–
COc1ccc2nc(NC(=O)C3CCCN3S(=O)(=O)c3ccc(C)cc3)sc2c1 (centres undefined),–,–,–,–,–,–

# Bioassay records (PubChem BioAssay)
